Screens as filed in PubChem.
Arrestin-AP2 inh: inhibitors of human beta-arrestin and AP2 interaction. actives 0.31% (n = 340,000). inhibition, % at 10 µM. FITC-arrestin peptide / GST-AP2 beads, flow cytometry; AP2 beta2 appendage carries R879A mutation. AID 504490;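 active = inhibition above a set limit, near 3 SD of compounds lacking own fluorescence, cut at about 54% in these data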;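 also: plate controls were DMSO wells for no effect and 5 µM unlabelled arrestin peptide for full effect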
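Test system: GST-tagged AP2 beta2-adaptin appendage (R879A) on 4 µm glutathione beads; also added: fluorescein-tagged arrestin peptide at 50 nM final; timing: 12 min plus 1 h, RT; signal: flow cytometry, FL1 (488/535 nm); read-out: percent drop in bead-associated FITC signal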
CendR NRP1 mod: alters CendR peptide binding to human NRP-1. O14786. FAM-RPARPAR peptide binding to NRP-1, fluorescence polarization. inhibition, % at 25 µM. actives 0.85% (n = 360,000);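 active = inhibition or corrected inhibition above about 18%, plus a signal ratio from 0.5 to 1.5, limit read from the data, passing the limit was not always enough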
sPLA2-III inh: Inhibits HGIII-sPLA2 liposome hydrolysis, primary screen; QFRET BODIPY PC-A2 liposome hydrolysis, fluorescence; inhibition, % at 12.2 µM; actives 0.56% (n = 370,000);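 active = inhibition above mean plus 3 SD of compounds lying within the high and low control bounds, cut at about 19% in these data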;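 also: 0% = median of test compound wells and 100% = no enzyme DMSO wells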
PfM18AAP inh-1: PfM18AAP enzyme inhibition; recombinant PfM18AAP, H-Glu-NHMec fluorogenic cleavage; inhibition, % at 7.35 µM; actives 1.2% (n = 290,000); AID 1822;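 active = inhibition above the campaign mean inhibition over all tested compounds plus 3 SD, cut at about 28% in these data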;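 also: 0% = plate median of test compound wells and 100% = 2 mM ZnCl2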
HTR2A ag: agonists of mouse serotonin 5-HT2A receptor (HTR2A) | P35363 | actives 0.66% (n = 360,000) | CHO-K1 mHTR2A beta-arrestin complementation, luminescence; percent of 30 µM serotonin response | activation, % at 7.6 µM;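 active = activation above a run cutoff, the mean activation of all tested compounds plus 3 SD, cut at about 14% in these data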;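 also: 0% = plate median of compound wells and 100% = 30 µM serotonin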
Hep lipid drop: hepatic lipid droplet formation modulation; actives 0.4% (n = 240,000); AID 1656; AML12 mouse hepatocytes, oleate lipid droplets, BODIPY imaging; inhibition, % at 6.5 µM;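 active = lipid droplet intensity inhibited by at least 50%, with more than 500 cells counted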
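Technique: fluorescence imaging, 20x objective, two fields per well / Assay system: AML12 hepatocytes (mouse) / Measure: % inhibition of lipid droplet signal / Doses: 6.5 µM single-point dosing / Incubation: overnight exposure / Reagent: 100 µM oleic acid challenge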
PfM18AAP inh-2: confirmation of Plasmodium falciparum M18 aspartyl aminopeptidase inhibitors | shares compounds with PfM18AAP inh-1 | recombinant PfM18AAP, H-Glu-NHMec fluorogenic cleavage | inhibition, % at 7.35 µM | actives 28% (n = 2,400);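 active = mean inhibition over replicate wells above the hit cutoff set for the earlier primary screen, cut at about 29% in these data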;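 also: 0% = median of test compound wells and 100% = 2 mM ZnCl2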
CTSL1 confirm: Cathepsin L (human) inhibition, confirmation; purified cathepsin L1, Z-Leu-Arg-MCA fluorescence; 2,400 tested, under 10 active; shares compounds with PfM18AAP inh-1; inhibition, % at 5.96 µM;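 active = average inhibition across replicates above the hit cutoff set in the earlier primary screen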;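 also: 0% = median of test compound wells and 100% = Z-Phe-Ala-diazomethylketone 1 µM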
Target sequence (P07711 whole entry, looked up): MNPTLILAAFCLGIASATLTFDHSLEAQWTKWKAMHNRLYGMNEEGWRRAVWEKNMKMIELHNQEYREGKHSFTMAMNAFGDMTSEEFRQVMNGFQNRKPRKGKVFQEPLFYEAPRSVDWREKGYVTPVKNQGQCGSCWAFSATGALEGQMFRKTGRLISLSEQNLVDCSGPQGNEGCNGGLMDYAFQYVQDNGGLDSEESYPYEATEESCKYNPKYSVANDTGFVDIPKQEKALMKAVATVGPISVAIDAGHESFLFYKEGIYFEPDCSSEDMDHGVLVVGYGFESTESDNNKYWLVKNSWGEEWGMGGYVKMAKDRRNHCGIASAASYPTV
* hit, by the source's call; x = no result shown. Compounds with a hit are over-represented: about 3.3% of the library has one in this group of screens.

SMILES	Arrestin-AP2 inh	CendR NRP1 mod	sPLA2-III inh	PfM18AAP inh-1	HTR2A ag	Hep lipid drop	PfM18AAP inh-2	CTSL1 confirm
COc1cc(C2C(C(=O)c3cccs3)=C(O)C(=O)N2c2cc(C)on2)ccc1O (stereo not given)	7	15	-6	55*	3	x	-47	-3
Cn1c(CO)nc2cc(N)ccc21	36	15	0	39*	5	x	-45	1
COC(=O)COc1c(Cl)cc(C(c2c(C)[nH][nH]c2=O)c2c(C)[nH][nH]c2=O)cc1OC	8	8	-21	34*	2	-4	13	0
O=C(NCc1ccccn1)c1n[nH]c2ccccc12	37	-1	-3	37*	1	x	-8	-3
O=C(NCc1cccs1)c1cccnc1C(=O)O	25	-1	x	4	-2	x	x	x
CC(Cl)C(=O)NNC(=O)CNS(=O)(=O)c1ccccc1 (stereo not given)	1	3	6	45*	2	-10	20	-1
O=C1C2C3CC(C(Br)C3Br)C2C(=O)N1CC1CCCO1 (stereo not given)	-13	-2	1	-12	4	11	x	x
COCCN1Cc2cc(C(=O)OC)c3c(c2C1=O)c1cc(F)ccc1n3C(=O)c1ccccc1	x	x	-4	x	x	x	x	x
Cc1ccc2sc(C)[n+](CCO)c2c1	15	6	0	37*	6	-35	-5	2
Cc1n[nH]c(=S)n(NC(=O)CC(=O)Nn2c(=S)[nH]nc(C)c2=O)c1=O	23	14	1	42*	-13	9	7	-2
COc1cc2ccc(C(=O)O)cc2cc1OC	x	1	5	x	3	x	x	x
CN(C(=O)COc1ccccc1)c1nnc(-c2cccnc2)s1	5	-5	0	1	5	8	x	x
CO/N=C(\C(=O)O)c1csc(NN=C(C)C)n1	27	4	5	41*	2	17	-16	-4
N#Cc1c(N)sc2c1CCCCCC2	0	-4	3	43*	0	x	-6	0
CCc1ccc(Nc2ncc3c(n2)CC(C)(C)CC3=O)cc1	14	-8	-1	-3	-5	-8	x	x
CCOc1cccc(C(=O)NNC(=O)C2C3C=CC(C3)C2C(=O)O)c1 (stereo not given)	28	4	3	-8	3	6	x	x
CCOC(=O)c1sc(N(Cc2ccccc2)C(=O)CSc2ncn[nH]2)nc1C	7	-6	-47	90*	2	1	-36	-3
NNc1nc2ccc(F)cc2s1	0	4	14	37*	-3	-1	29*	0
COc1cc(/C=N/Nc2ncc(C(F)(F)F)cc2Cl)cc(OC)c1O	-1	-4	0	35*	-7	-1	31*	2
Cc1ccc(Nc2ncnc3ccccc23)cc1	7	8	-2	-9	9	46	x	x
COc1ccc(-n2c(Cn3nc(C(F)(F)F)cc3C)n[nH]c2=S)cc1	-34	12	9	32*	3	-3	-17	-3
Oc1ccc(NCc2ccccc2OCc2ccccc2)cc1	18	2	1	49*	-4	-17	-21	-2
CCN1C(=O)[C@H]2[C@@H](c3ccc(OC)cc3)N[C@]3(CCCN(CCC(C)C)C3=O)[C@H]2C1=O	x	-7	1	x	1	x	x	x
COC(=O)c1cc(-c2c(C)noc2C)c(=O)n2c1CCC2	x	x	3	x	x	x	x	x
CSc1ccc(C(=S)N2CCN(Cc3ccccc3)CC2)cc1	15	-2	2	41*	-2	x	10	3
SMILES	Arrestin-AP2 inh	CendR NRP1 mod	sPLA2-III inh	PfM18AAP inh-1	HTR2A ag	Hep lipid drop	PfM18AAP inh-2	CTSL1 confirm
COC(=O)C(C)Sc1n[nH]c(=S)s1 (stereo not given)	1	-11	9	37*	-8	6	-24	-1
O=C(CNC(=O)OCc1ccccc1)NC(Cc1cnc[nH]1)C(=O)O (stereo not given)	-18	-3	-4	x	-6	x	x	x
COc1cccc(CNC(=O)[C@H]2CCCN2C(=O)[C@H]2CCCN2C(=O)c2ccccc2C(F)(F)F)c1	x	x	3	x	x	x	x	x
Cc1c(C)n(CCc2ccccc2)c2ncnc(NN)c12	-17	-12	0	44*	5	-31	4	2
Nc1c(/C=C2/C=CC(=O)C(O)=C2)c(=O)nc2sc(CC(=O)N3CCCC3)nn12	6	-94	-16	63*	5	4	43*	-2
Cc1cc(CNC[C@H]2O[C@@H](n3ccc(=O)[nH]c3=O)[C@H](O)[C@@H]2O)no1	x	4	1	x	-3	x	x	x
C=CS(=O)(=O)N[C@@H](CSSC[C@H](NS(=O)(=O)C=C)C(=O)OC)C(=O)OC	x	x	0	x	x	x	x	x
Fc1cccc(C[n+]2csc3ccccc32)c1	22	1	-2	34*	11	x	6	0
C=CCc1c(C)nc(-c2ccccc2)nc1N/N=C(\C)c1ccc(N)cc1	2	-3	9	52*	1	-12	14	-3
CCOc1ccccc1C(=O)Nc1cc(=O)n(C)c(=O)n1C	4	2	2	0	-3	4	x	x
O=[N+]([O-])/C(C=Nc1ccccc1O)=C\Nc1ccccc1O	-2	-5	4	34*	-2	10	18	2
COc1ccc(CC(N)c2csc(NC(=O)Nc3cc(OC)ccc3OC)n2)cc1 (stereo not given)	x	0	19	x	1	x	x	x
CCc1ccc(CCNC(=O)OCCCN2CCC3(CCC(C)CC3)C2=O)cc1 (stereo not given)	x	x	-8	x	x	x	x	x
CC(=O)C1=C(C)N(Cc2ccccc2)C(=O)N[C@H]1CCc1ccccc1	-2	8	6	2	-7	-41	x	x
Cc1sc2nc(CSc3ncn[nH]3)[nH]c(=O)c2c1C	24	-2	-3	72*	0	1	71*	-3
COCCn1c(Cc2cccn2C)nnc1SCC(=O)NCc1ccc2c(c1)OCO2	-6	-1	-3	35*	9	-2	-40	2
Cn1c(SCC(=O)NNC(=O)Cc2ccccc2)nnc1-c1ccc(Cl)cc1	24	2	-1	-5	-1	-19	x	x
